The list is not random: actives were taken first. Their share in the collection is about 2.2%.
Runt-SMMHC FRET = inhibitors of RUNX1 Runt–CBFb-SMMHC binding, primary screen, biochemical, FRET, Cerulean-Runt, Venus-CBFb-SMMHC, uHTS; 0.74% of 220,000 active; inhibition, % at 20 µM; Runt-related transcription factor 1 (Homo sapiens) + Core-binding factor subunit beta …; Cerulean-Runt/Venus-CBFb-SMMHC FRET ratio 530/480, 1 h;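 active = mean inhibition across duplicate retests at 20 µM reaching about 50%, limit read from the data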;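 note: 0% = DMSO wells and 100% = wells with excess untagged CBFb-SMMHC; inhibitors lower the FRET ratio by blocking Runt binding to CBFb-SMMHC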
Runt-CBFb FRET = inhibitors of RUNX1 Runt–CBFb binding, primary screen, biochemical, FRET, Cerulean-Runt, Venus-CBFb, uHTS; Cerulean-Runt/Venus-CBFb FRET ratio 530/480, 1 h; AID 1496, 2009; inhibition, % at 20 µM; 0.46% of 220,000 active;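 active = inhibition over about 50% at 20 µM in the single-dose screen, limit read from the data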;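 note: 0% = DMSO wells and 100% = excess unlabeled CBFb competitor control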
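System: Cerulean-labeled Runt domain protein | Quantity: 100 nM of each labeled protein | Schedule: 1 h compound exposure, room temperature | Detection: Fluorescence energy transfer, 422 nm excitation, 530/480 nm emission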
Hck Nef HTS = inhibitors of Nef-activated human Hck kinase, primary screen, biochemical, Z-Lyte FRET, 384-well, Hck-YEEI. Tyrosine-protein kinase HCK (Homo sapiens), P08631. 0.68% of 220,000 active. AID 463187, 2010. inhibition, % at 20 µM. Recombinant Hck-YEEI plus Nef, Z-Lyte FRET kinase assay;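 active = Hck-Nef kinase inhibition above about 50%, limit read from the data; inactive = inhibition below that limit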;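 note: 0% = DMSO with Hck plus Nef and 100% = Hck alone without Nef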
eIF4E-4G inh = eIF4E–eIF4G protein interaction inhibitors, primary screen, biochemical, uHTS, TR-FRET, eIF4GI fragment. TR-FRET eIF4E-eIF4GI(517-606) binding, 2 h. inhibition, % at 21.7 µM. 0.37% of 220,000 active;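 active = inhibition above about 30%, limit read from the data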;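 note: 0% = full FRET control wells and 100% = background wells lacking eIF4GI fragment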
Target sequence (P63073 whole entry, looked up, the tested form may be a part): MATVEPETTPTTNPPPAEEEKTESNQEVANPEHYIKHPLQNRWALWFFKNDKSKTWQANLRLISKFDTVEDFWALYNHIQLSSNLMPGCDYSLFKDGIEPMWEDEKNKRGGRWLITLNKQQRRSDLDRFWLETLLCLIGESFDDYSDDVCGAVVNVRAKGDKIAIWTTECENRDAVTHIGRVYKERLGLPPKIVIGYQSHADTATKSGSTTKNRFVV
Target sequence (Q04637 whole entry, looked up, the tested form may be a part): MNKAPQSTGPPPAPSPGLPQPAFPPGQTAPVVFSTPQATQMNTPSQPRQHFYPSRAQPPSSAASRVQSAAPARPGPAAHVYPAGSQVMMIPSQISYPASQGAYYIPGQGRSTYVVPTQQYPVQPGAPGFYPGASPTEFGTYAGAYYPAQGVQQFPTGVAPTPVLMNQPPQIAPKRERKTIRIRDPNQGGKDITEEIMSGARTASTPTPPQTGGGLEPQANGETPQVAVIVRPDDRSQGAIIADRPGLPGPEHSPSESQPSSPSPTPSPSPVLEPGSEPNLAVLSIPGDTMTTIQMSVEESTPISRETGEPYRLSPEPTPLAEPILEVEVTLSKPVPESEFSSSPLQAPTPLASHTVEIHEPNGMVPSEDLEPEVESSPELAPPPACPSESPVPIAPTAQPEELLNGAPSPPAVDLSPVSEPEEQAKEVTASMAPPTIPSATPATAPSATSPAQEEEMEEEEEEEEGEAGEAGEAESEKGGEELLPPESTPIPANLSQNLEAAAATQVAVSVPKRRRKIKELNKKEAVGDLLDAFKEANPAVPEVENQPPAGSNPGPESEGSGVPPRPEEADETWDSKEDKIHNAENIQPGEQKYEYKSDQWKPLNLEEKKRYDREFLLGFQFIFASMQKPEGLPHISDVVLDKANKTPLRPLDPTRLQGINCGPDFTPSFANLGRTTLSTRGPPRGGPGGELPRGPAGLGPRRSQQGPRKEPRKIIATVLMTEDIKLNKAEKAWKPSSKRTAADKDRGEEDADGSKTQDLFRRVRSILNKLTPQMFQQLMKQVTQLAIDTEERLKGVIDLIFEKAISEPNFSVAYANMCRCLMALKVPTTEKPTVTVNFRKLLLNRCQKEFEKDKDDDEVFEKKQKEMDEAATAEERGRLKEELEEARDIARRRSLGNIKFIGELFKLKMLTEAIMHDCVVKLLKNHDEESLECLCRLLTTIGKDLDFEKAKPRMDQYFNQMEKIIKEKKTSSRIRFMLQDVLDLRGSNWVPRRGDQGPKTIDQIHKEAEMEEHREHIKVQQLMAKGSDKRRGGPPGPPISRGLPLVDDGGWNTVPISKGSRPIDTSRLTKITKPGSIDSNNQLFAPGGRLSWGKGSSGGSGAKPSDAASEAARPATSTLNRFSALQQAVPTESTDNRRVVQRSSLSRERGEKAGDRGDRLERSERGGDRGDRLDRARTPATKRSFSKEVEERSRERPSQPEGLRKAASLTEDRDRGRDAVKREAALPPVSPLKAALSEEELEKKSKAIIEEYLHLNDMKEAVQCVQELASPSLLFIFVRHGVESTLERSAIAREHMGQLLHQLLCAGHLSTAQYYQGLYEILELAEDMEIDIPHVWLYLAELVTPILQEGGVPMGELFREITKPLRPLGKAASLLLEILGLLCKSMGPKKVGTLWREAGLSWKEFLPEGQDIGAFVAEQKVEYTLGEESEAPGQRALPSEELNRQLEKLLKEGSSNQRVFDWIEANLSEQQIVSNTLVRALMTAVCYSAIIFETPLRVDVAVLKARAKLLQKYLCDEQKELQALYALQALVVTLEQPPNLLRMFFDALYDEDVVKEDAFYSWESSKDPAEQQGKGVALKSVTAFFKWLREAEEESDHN
PERK inhibitor = block of dimerizer-induced PERK translation repression, primary screen, PERK inhibitor project, CHO PERK-DD cells, SEAP luminescence, HTS. Eukaryotic translation initiation factor 2-alpha kinase 3 (Homo sapiens), Q9NZJ5. CHO PERK-DD fusion, SEAP luminescence translation reporter. inhibition, % at 5.6 µM. 0.17% of 220,000 active. AID 1416, 2008;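 active = inhibition above the mean inhibition of all tested compounds plus 3 SD, set separately per screening campaign, cut at about 2.9% in these data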;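 note: PERK kinase domain activated by AP20187 dimerizer at 100 nM; 0% = DMSO with dimerizer and 100% = rapamycin at 8.4 µM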
RanGTP-Imp inh = inhibitors of RanGTP-importin-beta interaction, primary screen, biochemical, FRET, CFP-Ran, YFP-importin-beta, homogeneous; Ran GTPase (GTP-bound) - importin-beta complex; inhibition, % (test concentration not listed); cell-free CFP-Ran/YFP-importin-beta FRET ratio; 1.1% of 300,000 active;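 active = more than half of the replicate wells show a fall in the fluorescence ratio signal beyond about 16%, limit read from the data, passing the limit was not always enough; inconclusive = exactly half of the replicate wells pass the set limit; inactive = fewer than half of replicates pass the limit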;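 note: 0% = DMSO wells and 100% = Ran loaded with GDP instead of GTP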
Starred values were filed as active, the others as inactive; ? = inconclusive; . = not tested or not shown; [ ] = remark or other dose.

SMILES | Runt-SMMHC FRET | Runt-CBFb FRET | Hck Nef HTS | eIF4E-4G inh | PERK inhibitor | RanGTP-Imp inh
CCOC(=O)c1c(C)[nH]c(C(=O)CN2CCN(CC)CC2)c1C | -1.5 | 1.8 | 13.0 | 54.2* | -0.1 | -0.3
CC(=O)Nc1cccc(C(=O)NC2CCCc3c2cnn3-c2cc(C)cc(C)c2)c1 (stereo not drawn) | . | . | . | . | . | 2.3
CCc1ccccc1NC(=O)c1cccc(N2C(=O)C3C4CCC(C4)C3C2=O)c1 (stereo not drawn) | -5.8 | 0.7 | -0.3 | -0.2 | -0.6 | -0.5
CCCCc1cc(=O)oc2c(CN3CCN(C)CC3)c(O)ccc12 | . | . | . | . | . | 5.9
COc1ccc(C(=O)NC(=S)Nc2ccc(CN3CCOCC3)cc2)cc1OC | 1.9 | 2.3 | 18.3 | -1.1 | -2.3 | ?
CC(=O)Nc1cccc(-c2nc3ccccc3s2)c1 | -3.0 | -0.4 | 16.1 | 3.4 | 0.0 | .
COc1cc2c(cc1OC)CN(CC(=O)Nc1cccc(C)c1)CC2 | 20.8 | 7.2 | 2.0 | -3.1 | 0.1 | 31.6*
Cc1cc(Nc2c(C)n(C)n(-c3ccccc3)c2=O)n2c(nc3cc(F)c(F)cc32)c1C#N | 2.4 | 19.6 | 29.6 | -15.3 | 0.7 | 96.3*
CCOC(=O)C1=C(CSc2nc(C)cc(C)c2C#N)OC(N)=C(C#N)C1c1ccccc1 (stereo not drawn) | 28.6 | 22.8 | 0.7 | 8.2 | -0.6 | ?
COc1cc(O)c(C(CC(=O)N2CCCC(C)C2)c2ccc(N(C)C)cc2)c(OC)c1 (stereo not drawn) | 3.1 | 5.5 | 19.0 | 1.9 | . | ?
CN(C)CCCNS(=O)(=O)c1cc(Cl)ccc1Cl | -2.1 | -0.7 | 0.5 | 6.4 | 0.1 | -0.4
C=CCNC(=O)/C(C#N)=C/c1c(N2CC(C)OC(C)C2)nc2ccccn2c1=O (stereo not drawn) | 77.2* | 4.0 | 10.4 | -0.3 | -0.2 | 42.2*
CCOC(=O)C1CCCN(C(=O)c2cc(S(=O)(=O)N3CCCCC3)ccc2C)C1 (stereo not drawn) | -7.9 | 1.0 | 8.6 | 1.8 | -1.7 | -4.0
COc1ccc(-c2cc(C(F)F)n3ncc(C(=O)NCC4CCCO4)c3n2)cc1 (stereo not drawn) | 61.6* | 18.0 | 0.9 | -1.4 | -1.2 | 58.0*
CCN(c1ccc(NC(=O)COC(=O)c2ccc(C)s2)cc1)C(C)C | 5.8 | 4.9 | 4.3 | 10.1 | 1.0 | 6.1
CN1CCc2c(sc3c2C(=O)NC(c2ccco2)N3)C1 (stereo not drawn) | 38.3 | 127.3* | 2.0 | -1.3 | 0.5 | 113.0*
Cc1nnc2sc(-c3ccc(NC(=O)c4ccc(-c5ccc(Cl)cc5Cl)o4)cc3)nn12 | . | . | 86.7* | . | 0.3 | ?
CN(CC(=O)Nc1c(Cl)cccc1Cl)C(=O)CC1Sc2ccccc2NC1=O (stereo not drawn) | . | . | . | . | . | -1.1
CCN(CC)C(=S)Nc1cc(C(=O)OC)ccc1C(=O)OC | 31.6 | 20.5 | 3.5 | 2.0 | 0.9 | 37.6*
CCC[n+]1c2ccccc2cc2ccccc21 | . | . | . | . | . | 155.1*
CN(C)S(=O)(=O)c1ccc(-n2cccc2)cc1 | -3.8 | -0.9 | 30.2 | -1.6 | 0.8 | 0.1
O=C(c1ccccc1)N1N=C(c2ccccc2)CC1c1cccs1 (stereo not drawn) | . | . | . | . | . | -2.9
CCCCCNc1nc(NCCCO)c(C#N)c2c1CN(C)CC2 | 79.2* | 33.9 | 10.6 | 1.1 | -0.4 | 146.1*
COc1cc(C=O)ccc1OCC(=O)NC(C)(C)C | 4.5 | 3.1 | 4.0 | 3.2 | 1.4 | 1.0
N[C@@H](Cc1ccccc1)c1nnc2sc(SCc3ccccc3)nn12 | -0.7 | 1.8 | 1.3 | 2.5 | -1.0 | -1.2
SMILES | Runt-SMMHC FRET | Runt-CBFb FRET | Hck Nef HTS | eIF4E-4G inh | PERK inhibitor | RanGTP-Imp inh
CCN(CC)c1ccc2cc(S(=O)(=O)c3ccc(Cl)cc3)c(=O)oc2c1 | 80.8* | 5.5 | 5.7 | 5.9 | 0.3 | 128.3*
CCCc1cc2c(=O)c(-c3cscn3)c(C(=O)OCC)oc2cc1O | -2.8 | -0.2 | 14.4 | 0.6 | -0.1 | ?
CCOC(=O)Cc1n[nH]c(=O)c2ccccc12 | 2.6 | 1.1 | 7.4 | 1.1 | 1.3 | 3.4
Cn1c(=O)n(Cc2ccccc2F)c2ccccc21 | -1.2 | 1.8 | 4.9 | -2.9 | 0.3 | 40.4*
O=c1[nH]c2ccccc2nc1-c1c[nH]c2ccccc12 | . | . | . | . | . | 48.5*
CCc1ccc(NC(=O)CN(c2cc(C)cc(C)c2)S(=O)(=O)c2c(C)[nH]c(=O)[nH]c2=O)cc1 | . | . | . | . | . | 20.9*
N=c1c(C(=O)NCC2CCCO2)cc2c(=O)n3ccccc3nc2n1Cc1ccc(Cl)cc1 (stereo not drawn) | . | . | . | . | . | 179.8*
c1ccc2c(NCCc3c[nH]c4ccccc34)c3ccccc3nc2c1 | . | . | . | . | . | 91.1*
COc1ccc(CCn2c(=N)c(C(=O)NCC3CCCO3)cc3c(=O)n4ccccc4nc32)cc1 (stereo not drawn) | . | . | . | . | . | -0.3
CCOC(=O)c1cc2c(=O)n3cccc(C)c3nc2n(C)c1=N | 37.9 | 11.5 | 148.2* | 1.8 | 0.4 | .
Clc1c(-c2ccccc2)nc2ccccn12 | . | . | . | . | . | -0.6
CC(Sc1nnc(-c2cccs2)n1N)C(=O)NCC1CCCO1 (stereo not drawn) | . | . | . | . | . | 2.2
Cc1cc(NC(=O)NC(C)(C(F)(F)F)C(F)(F)F)no1 | -0.5 | 3.2 | 18.6 | -0.8 | 0.6 | -1.0
CC(C)C[C@H](N)c1nnc(S(=O)(=O)Cc2ccc(F)cc2)o1 | -2.8 | -5.0 | -22.3 | -7.9 | 0.2 | 0.9
COc1ccc(C(=O)NNC2=CC(=O)CC(C)(C)C2)cc1OC | 2.5 | 4.3 | 6.6 | 3.0 | 1.2 | 26.2*
CCC(=O)NNC(=O)CCC(=O)Nc1cccc(Cl)c1C | 2.0 | 0.0 | -24.9 | 4.5 | 3.0* | 1.8
CS(=O)(=O)Nc1nnc(CCc2ccccc2)s1 | . | . | . | . | . | 0.1
COCCNS(=O)(=O)c1ccc2c3c(cccc13)C(=O)N2C | 90.5 | -15.4 | -46.4 | 1.1 | 0.6 | 22.5*
COc1ccc(C2=C/C(=C\c3ccccc3OC(C)=O)C(=O)O2)cc1 | . | . | . | . | . | 35.4*

Screening results as filed in PubChem.
